Laboratory results from ChEMBL document CHEMBL3414496, “Synthesis and biological evaluation of novel 2-heteroarylimino-1,3-thiazolidin-4-ones as potential anti-tumor agents” (Eur J Med Chem, 2015).
Active and inactive are the calls of the source. No cut-off for these calls is given here.

How the values were obtained:
[1] = system: HT-29; experiment: Induction of cell cycle arrest in human HT-29 cells assessed as accumulation at subG1 phase by propidium iodide staining based flow cytometry (reference value: 6.9 +/- 0.5%); assay type: functional
[2] = system: HT-29; experiment: Induction of autophagy in human HT-29 cells assessed as increase in beclin-1 protein expression by Western blotting method; assay type: functional, cell-based
Summary of the method: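 HT29 cells in flasks treated over two days. Total protein homogenates immunoblotted with anti-beclin-1 (1:500), with GAPDH as loading control.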

[3] = system: HT-29; experiment: Induction of redox status changes in human HT-29 cells assessed as ROS content in presence of 1 mM ascorbic acid by DCF-DA staining based fluorescence assay (reference value: 65.7 +/- 4.7%)
[4] = system: HT-29; experiment: Inhibition of cell growth in human HT-29 cells assessed as mitotic index ratio in presence of 1 mM ascorbic acid (reference value: 1.12 +/- 0.03); assay type: functional
[5] = system: HT-29; experiment: Induction of autophagy in human HT-29 cells assessed as increase in acidic vesicles by acridine orange staining based flow cytometry; assay type: functional, cell-based
Summary of the method: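 HT29 cells treated for two days with daily medium changes, stained with 1 µg/ml acridine orange for 15 min, then trypsinized and suspended in PBS. FL-3 fluorescence read by flow cytometry on 30 000 cells/sample and expressed in arbitrary units relative to DMSO-treated cells. Triplicates from three independent experiments.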

[6] = system: HT-29; experiment: Cytotoxicity against human HT-29 cells after 72 hrs by MTT assay; assay type: functional, cell-based; details: HT-29, 72 h
Summary of the method: (§1)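 Cells seeded at 10^4/well, exposed 24 h later to graded concentrations (0.01–100 µM) for 72 h at 37°C; MTT 0.5 mg/ml for 2 h, formazan dissolved in DMSO, absorbance at 570 nm. […] Colon lines in DMEM, breast lines in RPMI, both with 10% FCS.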

[7] = system: HT-29; experiment: Induction of redox status changes in human HT-29 cells assessed as RNS content by DHR123 staining based fluorescence assay (reference value: 100%); assay type: functional
Summary of the method: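 HT29 cells treated two days after seeding, then loaded with 25 µM DHR for 20 min at 37°C. Cells trypsinized and resuspended in PBS, and 30 000 cells/sample read by flow cytometry (FL-1). Expressed as % of DMSO controls. Triplicates from three independent experiments.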

[8] = system: HT-29; experiment: Induction of redox status changes in human HT-29 cells assessed as ROS content in absence of 1 mM ascorbic acid by DCF-DA staining based fluorescence assay (reference value: 100%)
[9] = system: HT-29; experiment: Induction of cell cycle arrest in human HT-29 cells assessed as accumulation at G0/G1 phase by propidium iodide staining based flow cytometry (reference value: 46.1 +/- 0.4%); assay type: functional
[10] = system: HT-29; experiment: Induction of chromatin condensation in human HT-29 cells incubated for 2 days by DAPI staining based UV fluorescent microscopy; assay type: functional, cell-based
Summary of the method: (§2)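 HT29 cells in 35 mm dishes treated over two days, fixed in 70% ethanol for 5 min and rinsed with PBS. Stained with 1 µM DAPI in PBS for 15 min and imaged by UV fluorescence microscopy for nuclear morphology.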

[11] = system: HT-29; experiment: Inhibition of cell growth in human HT-29 cells assessed as mitotic index ratio in absence of 1 mM ascorbic acid (reference value: 1); assay type: functional
Summary of the method: (§3)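 HT29 cells treated daily from 48 h after seeding, over three days with daily medium changes, in 0.1% (v/v) DMSO vehicle. Cells trypsinised, mixed 1:1 with 0.04% trypan blue, and living cells counted by haemocytometer under microscope. Mitotic index is treated count relative to DMSO control. Triplicate determinations, two independent experiments, mean ± S.E.M.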

[12] = system: HT-29; experiment: Induction of mitochondrial membrane potential loss in human HT-29 cells incubated for 2 days by JC1 staining based UV fluorescent microscopy; assay type: functional, cell-based
Summary of the method: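 HT29 cells in dishes exposed to test agents, then 1 µM JC-1 added to the medium for 15 min at 37°C. Cells washed with warm PBS and imaged by fluorescence microscopy for J-aggregates (red channel). 50 µM CCCP for 15 min served as depolarization control.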

[13] = system: HT-29; experiment: Reduction in cell growth of human HT-29 cells at cytotoxic IC50 level after 3 days by trypan blue dye exclusion assay; assay type: functional, cell-based; summary of the method: as §3
[14] = system: HT-29; experiment: Induction of redox status changes in human HT-29 cells assessed as GSH content by fluorescence based microtiter plate method (reference value: 100%); assay type: functional
Summary of the method: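 HT29 cells exposed 48 h after seeding for 24 h, then extracted into ice-cold 10% perchloric acid with 2 mM EDTA and spun at 15 000 g. GSH in the supernatant measured by a fluorescence microtiter plate method; pellet protein measured by modified Lowry. Values in nmol GSH/mg protein, shown as % of DMSO controls. Triplicates from three experiments.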

[15] = system: SW-620; experiment: Cytotoxicity against human SW620 cells after 72 hrs by MTT assay; assay type: functional, cell-based; details: SW-620, 72 h; summary of the method: as §1
[16] = system: HT-29; experiment: Growth inhibition of human HT-29 cells at cytotoxic IC50 level after 3 days by trypan blue dye exclusion assay; assay type: functional
Summary of the method: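 HT29 cells treated 48 h after seeding, dosed daily with daily medium change over three days; drug diluted in DMSO, controls 0.1% (v/v) DMSO. Cells trypsinized, mixed 1:1 with 0.04% trypan blue, live cells counted by hematimeter. Reported as mitotic index (treated/DMSO count); triplicates from two independent experiments.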

[17] = system: MCF7; experiment: Cytotoxicity against human MCF7 cells after 72 hrs by MTT assay; assay type: functional, cell-based; details: MCF7, 72 h; summary of the method: as §1
[18] = system: HT-29; experiment: Induction of cell cycle arrest in human HT-29 cells assessed as accumulation at S phase by propidium iodide staining based flow cytometry (reference value: 23.9 +/- 0.3%); assay type: functional
[19] = system: HT-29; experiment: Induction of ROS generation in human HT-29 cells at cytotoxic IC50 level after 4 hrs by DCF-DA staining based fluorescence assay; assay type: functional, cell-based
Summary of the method: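 HT29 cells treated two days after seeding, then loaded with 50 µM DCF-DA for 15 min at 37°C. Cells trypsinized, washed and resuspended in PBS, and 30 000 cells/sample read by flow cytometry (FL-1). Expressed as % of DMSO-treated cells; […] for 1 h served as positive control. Triplicates from three independent experiments.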

[20] = system: MDA-MB-231; experiment: Cytotoxicity against human MDA-MB-231 cells after 72 hrs by MTT assay; assay type: functional, cell-based; details: MDA-MB-231, 72 h; summary of the method: as §1
[21] = system: HT-29; experiment: Induction of nuclear fragmentation in human HT-29 cells incubated for 2 days by DAPI staining based UV fluorescent microscopy; assay type: functional, cell-based; summary of the method: as §2
[22] = Cytotoxicity against human HCT116 cells after 72 hrs by MTT assay; assay type: functional, cell-based; details: HCT-116, 72 h; summary of the method: as §1
[23] = system: HT-29; experiment: Induction of redox status changes in human HT-29 cells assessed as RNS content by DAF-2DA staining based fluorescence assay (reference value: 100%); assay type: functional
Summary of the method: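 HT29 cells treated two days after seeding, then loaded with 1 µM DAF-2DA for 30 min at 37°C. Cells trypsinized and resuspended in PBS, and 30 000 cells/sample measured by flow cytometry (FL-1). Expressed as % of DMSO-treated cells. Triplicates from three independent experiments.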

For `COc1ccc(/C=C2\S/C(=N\c3csc(-c4ccc(Cl)cc4)c3)NC2=O)cc1`, the Activity [1] was 21.6%, the Activity [2] was “Active” and the Activity [3] was 97%. For the same compound, the Ratio [4] was 0.03, the Activity [5] was “Active” and the IC50 [6] was 3800 nM. For the same compound, the Activity [7] was 85.9%, the Activity [8] was 123.1% and the Activity [9] was 1.2%. The Activity [10] was “Active”, the Ratio [11] was 0.03 and the Activity [12] was “Active”. The inhibition [13] was “Active”, the Activity [14] was 88.8% and the IC50 [15] was 28100 nM. The “growth inhibition (GI)” value [16] was 90%, the IC50 [17] was 1000 nM and the Activity [18] was 18.2%. For the same compound, the Activity [19] was “Active”, the IC50 [20] was 1200 nM and the Activity [21] was “Active”. The IC50 [22] was 1300 nM and the Activity [23] was 169.7%.

With `CN(C)c1ccc(/C=C2\S/C(=N\c3csc(-c4ccc(Cl)cc4)c3)NC2=O)cc1` the Activity [1] was 29%, the Activity [2] was “Active” and the Activity [3] was 133.6%. The Ratio [4] was 0.02, the Activity [5] was “Active” and the IC50 [6] was 1500 nM. It also gave an Activity [7] of 80.1%, an Activity [8] of 177.8% and an Activity [9] of 1.5%. For the same compound, the Activity [10] was “Active”, the Ratio [11] was 0.02 and the Activity [12] was “Active”. For the same compound, the inhibition [13] was “Active”, the Activity [14] was 84.6% and the IC50 [15] was 800 nM. For the same compound, the “growth inhibition (GI)” value [16] was 90%, the IC50 [17] was 400 nM and the Activity [18] was 14.8%. For the same compound, the Activity [19] was “Active”, the IC50 [20] was 800 nM and the Activity [21] was “Active”. For the same compound, the IC50 [22] was 500 nM and the Activity [23] was 294.4%.

For `CN(C)c1ccc(/C=C2\S/C(=N\c3nc(-c4ccc(Cl)cc4)cs3)NC2=O)cc1`, the Activity [2] was “Active”, the Activity [5] was “Active” and the IC50 [6] was 500 nM. For the same compound, the Activity [7] was 157.6%, the Activity [8] was 252.5% and the Activity [10] was “Active”. The Ratio [11] was 0.13, the Activity [12] was “Active” and the Activity [14] was 109.1%. For the same compound, the IC50 [15] was 200 nM, the “growth inhibition (GI)” value [16] was less than 25% and the IC50 [17] was 100 nM. The IC50 [20] was 300 nM, the Activity [21] was “Active” and the IC50 [22] was 200 nM. It also gave an Activity [23] of 144.4%.

For `Cc1ccc(/C=C2\S/C(=N\c3csc(-c4ccc(Cl)cc4)c3)NC2=O)cc1`, the Activity [1] was 21.5%, the Activity [2] was “Active” and the Activity [3] was 102.5%. For the same compound, the Ratio [4] was 0.02, the Activity [5] was “Active” and the IC50 [6] was 6400 nM. The Activity [7] was 95%, the Activity [8] was 172% and the Activity [9] was 1.2%. For the same compound, the Activity [10] was “Active”, the Ratio [11] was 0.02 and the Activity [12] was “Active”. For the same compound, the inhibition [13] was “Active”, the Activity [14] was 73.9% and the IC50 [15] was 1500 nM. The “growth inhibition (GI)” value [16] was 90%, the IC50 [17] was 900 nM and the Activity [18] was 14.8%. The Activity [19] was “Active”, the IC50 [20] was 900 nM and the Activity [21] was “Active”. The IC50 [22] was 1000 nM and the Activity [23] was 155%.

In the case of `COc1ccc(/C=C2\S/C(=N\c3nc(-c4ccc(Cl)cc4)cs3)NC2=O)cc1`, the Activity [2] is reported as “Active”, the Activity [5] is reported as “Active” and the IC50 [6] is reported as 400 nM. The Activity [7] was 80.9%, the Activity [10] was “Active” and the Activity [12] was “Active”. The Activity [14] was 117%, the IC50 [15] was 50 nM and the “growth inhibition (GI)” value [16] was less than 25%. The IC50 [17] was 100 nM, the IC50 [20] was 300 nM and the Activity [21] was “Active”. It also gave an IC50 [22] of 400 nM and an Activity [23] of 103.3%.

With `COc1ccc(/C=C2\S/C(=N\c3csc(-c4ccc(Cl)cc4)c3)NC2=O)cc1OC` the Activity [1] was 20.6%, the Activity [2] was “Active” and the Activity [3] was 112.1%. For the same compound, the Ratio [4] was 0.04, the Activity [5] was “Active” and the IC50 [6] was 10900 nM. It also gave an Activity [7] of 83.6%, an Activity [8] of 141.6% and an Activity [9] of 2.3%. The Activity [10] was “Active”, the Ratio [11] was 0.04 and the Activity [12] was “Active”. The inhibition [13] was “Active”, the Activity [14] was 108.1% and the IC50 [15] was greater than 50000 nM. For the same compound, the “growth inhibition (GI)” value [16] was 90%, the IC50 [17] was 7600 nM and the Activity [18] was 11.3%. For the same compound, the Activity [19] was “Active”, the IC50 [20] was 1900 nM and the Activity [21] was “Active”. For the same compound, the IC50 [22] was 1700 nM and the Activity [23] was 116.3%.
